ChEMBL document CHEMBL1145132, “N-hydroxy-3-phenyl-2-propenamides as novel inhibitors of human histone deacetylase with in vivo antitumor activity: discovery of (2E)-N-hydroxy-3-[4-[[(2-hydroxyethyl)[2-(1H-indol-3-yl)ethyl]amino]methyl]phenyl]-2-propenamide (NVP-LAQ824)” (J Med Chem, 2003)
Several values for one entry are separate records, joined by “and”; a condition that tells them apart may be missing. Identical values can stand only once.

Key:
Mus musculus [1] = assay: Ratio of the change in tumor volume of treated animals to the change in tumor volume of control animals at a dose of 40 mg/kg; assay type: functional
Outline: (§1)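 HCT116 sc xenografts (≈10⁶ cells) in female athymic nude mice, eight per group, treated from ≈100 mm³ tumors with iv lactate salt in 10% DMSO/D5W qd 5×/week for 10 or 15 doses. Tumors measured weekly; % T/C = change in treated tumor volume over change in vehicle-control tumor volume; one-tailed Student's t-test.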

Histone deacetylase = assay: Inhibitory activity against histone deacetylase (HDAC) enzyme obtained from H1299 human lung carcinoma cell lysates
NCI-H1299 = assay: Inhibitory activity against H1299 human lung carcinoma cell growth; assay type: functional, cell-based
HCT-116 = assay: Inhibitory activity against HCT116 human colon cell growth; assay type: functional, cell-based
Mus musculus [2] = assay: Compound was tested in vivo for efficacy in athymic mice bearing HCT116 subcutaneous tumor xenografts at a dose of 40 mg/kg and change in the body weight of the mouse was evaluated; assay type: functional
Outline: (§2)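 Female outbred athymic nu/nu mice, ≈10⁶ HCT116 cells injected sc in right axillary region under anesthesia; treatment began when tumors ≈100 mm³ (day 13 post-implant), groups of eight balanced on tumor volume. Compound given iv as lactate salt in 10% DMSO/D5W, qd 5×/week for 15 doses. Individual body weights recorded once weekly; % change from start reported.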

Mus musculus [3] = assay: Compound was tested in vivo for maximum tolerated dose (MTD) that resulted in no deaths when administered intravenously for five days; assay type: functional
Outline: (§3)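 Athymic mice, four per group, dosed iv once daily for five consecutive days, up to a maximum of 200 mg/kg/day. Compound given as the lactate salt in 10% DMSO in 5% dextrose/water (final DMSO 10%). MTD taken as the highest dose that caused no deaths.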

Mus musculus [4] = assay: Ratio of the change in tumor volume of treated animals to the change in tumor volume of control animals at a dose of 100 mg/kg; assay type: functional; conditions: 100 mg/kg; outline: as §1
Mus musculus [5] = assay: Compound was tested in vivo for efficacy in athymic mice bearing HCT116 subcutaneous tumor xenografts at a dose of 10 mg/kg and change in the body weight of the mouse was evaluated; assay type: functional; conditions: route intravenous; outline: as §2
Mus musculus [6] = assay: Ratio of the change in tumor volume of treated animals to the change in tumor volume of control animals at a dose of 100 mg/kg (A549 human lung carcinoma xenograft study); assay type: functional
Outline: (§4)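 A549 sc xenografts (≈10⁷ cells) in female athymic nude mice, eight per group, dosed from ≈100 mm³ tumors (day 20) iv as lactate salt in 10% DMSO/D5W qd 5×/week for 15 doses. Weekly tumor measurement; % T/C = treated over vehicle-control change in tumor volume; one-tailed Student's t-test.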

Mus musculus [7] = assay: Ratio of the change in tumor volume of treated animals to the change in tumor volume of control animals at a dose of 50 mg/kg (A549 human lung carcinoma xenograft study); assay type: functional; outline: as §4
Mus musculus [8] = assay: Ratio of the change in tumor volume of treated animals to the change in tumor volume of control animals at a dose of 10 mg/kg (A549 human lung carcinoma xenograft study); assay type: functional; outline: as §4
Mus musculus [9] = assay: Compound was tested in vivo for efficacy in athymic mice bearing HCT116 subcutaneous tumor xenografts at a dose of 100 mg/kg and change in the body weight of the mouse was evaluated; assay type: functional; conditions: route intravenous; outline: as §2
Mus musculus [10] = assay: Ratio of the change in tumor volume of treated animals to the change in tumor volume of control animals at a dose of 25 mg/kg; assay type: functional; outline: as §1
Mus musculus [11] = assay: Compound was tested in vivo for efficacy in A549 human lung carcinoma xenograft model at a dose of 25 mg/kg and change in the body weight of the mouse was evaluated; assay type: functional
Outline: (§5)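 Female outbred athymic nu/nu mice, ≈10⁷ A549 cells injected sc in right axillary region; treatment began ≈20 days post-implant at tumors ≈100 mm³, eight mice per group balanced on tumor volume. Dosing iv as lactate salt in 10% DMSO/D5W, qd 5×/week for 15 doses. Body weights recorded once weekly; % change reported.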

Mus musculus [12] = assay: Compound was tested in vivo for efficacy in A549 human lung carcinoma xenograft model at a dose of 10 mg/kg and change in the body weight of the mouse was evaluated; assay type: functional; outline: as §5
Mus musculus [13] = assay: Ratio of the change in tumor volume of treated animals to the change in tumor volume of control animals at a dose of 10 mg/kg; assay type: functional; outline: as §1
Mus musculus [14] = assay: Ratio of the change in tumor volume of treated animals to the change in tumor volume of control animals at a dose of 25 mg/kg (A549 human lung carcinoma xenograft study); assay type: functional; outline: as §4
Mus musculus [15] = assay: Compound was tested for maximum tolerated dose (MTD) that resulted in no deaths when administered intravenously for five days; assay type: functional; outline: as §3
Mus musculus [16] = assay: Ratio of the change in tumor volume of treated animals to the change in tumor volume of control animals at a dose of 50 mg/kg; assay type: functional; outline: as §1
Mus musculus [17] = assay: Compound was tested in vivo for efficacy in athymic mice bearing HCT116 subcutaneous tumor xenografts at a dose of 25 mg/kg and change in the body weight of the mouse was evaluated; assay type: functional
Mus musculus [18] = assay: Compound was tested for efficacy in athymic mice bearing HCT116 subcutaneous tumor xenografts at a dose of 100 mg/kg and change in the body weight of the mouse was evaluated; assay type: functional; outline: as §2
Mus musculus [19] = assay: Compound was tested in vivo for efficacy in A549 human lung carcinoma xenograft model at a dose of 50 mg/kg and change in the body weight of the mouse was evaluated; assay type: functional; outline: as §5
Mus musculus [20] = assay: Compound was tested in vivo for efficacy in A549 human lung carcinoma xenograft model at a dose of 100 mg/kg and change in the body weight of the mouse was evaluated; assay type: functional; outline: as §5
Mus musculus [21] = assay: Compound was tested in vivo for efficacy in athymic mice bearing HCT116 subcutaneous tumor xenografts at a dose of 50 mg/kg and change in the body weight of the mouse was evaluated; assay type: functional; conditions: route intravenous; outline: as §2

O=C(/C=C/c1ccc(CN(CCc2c[nH]c3ccccc23)C2CCOCC2)cc1)NO
T/C (Mus musculus [1]): 32%
IC50 (Histone deacetylase): 10 nM
IC50 (NCI-H1299): 40 nM
IC50 (HCT-116): 6 nM
Body weight change (Mus musculus [2]): 0.1%
MTD (Mus musculus [3]): 40 mg/kg

O=C(/C=C/c1ccc(CN(CCO)CCc2c[nH]c3ccccc23)cc1)NO [DACINOSTAT]
T/C (Mus musculus [4]): 12% and 20%
Body weight change (Mus musculus [5]): 2.7%
T/C (Mus musculus [6]): 7%
T/C (Mus musculus [7]): 15%
T/C (Mus musculus [8]): 32%
Body weight change (Mus musculus [9]): 1.4%
T/C (Mus musculus [10]): 38%
Body weight change (Mus musculus [11]): -0.9%
IC50 (NCI-H1299): 150 nM
IC50 (HCT-116): 10 nM
Body weight change (Mus musculus [12]): 1.3%
T/C (Mus musculus [13]): 55%
T/C (Mus musculus [14]): 20%
MTD (Mus musculus [15]): >200 mg/kg
T/C (Mus musculus [16]): 27%
Body weight change (Mus musculus [17]): 0%
Body weight change (Mus musculus [18]): -0.9%
Body weight change (Mus musculus [19]): -0.4%
Body weight change (Mus musculus [20]): 0.4%
Body weight change (Mus musculus [21]): 2.3%
